# Columns and labels:
# [1] = biological target: T1, Nluc-A1 receptor (Homo sapiens, UniProt P30542); test: NanoBRET saturation binding, HEK293 cells stably expressing Nluc-A1; conditions: Nluc-A1, concentrations up to 500 nM, non-specific 1 μM DPCPX
# T1 sequence (P30542 2-326 limits assumed): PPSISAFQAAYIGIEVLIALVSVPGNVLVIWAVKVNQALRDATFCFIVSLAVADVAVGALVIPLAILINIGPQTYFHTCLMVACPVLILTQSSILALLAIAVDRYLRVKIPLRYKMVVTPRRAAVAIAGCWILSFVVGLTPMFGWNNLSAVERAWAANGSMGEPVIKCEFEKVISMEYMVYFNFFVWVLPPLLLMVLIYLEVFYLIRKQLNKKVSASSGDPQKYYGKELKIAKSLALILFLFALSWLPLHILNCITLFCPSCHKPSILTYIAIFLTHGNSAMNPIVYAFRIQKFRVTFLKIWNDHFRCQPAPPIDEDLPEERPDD
# [2] = biological target: T1, Nluc-A1 receptor; test: NanoBRET association kinetics of CA200645 binding; conditions: read-out: KD from kinetics (koff/kon); Nluc-A1, room temperature, 60 min, n=3
# How it was run: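 Stable single-cell-cloned HEK293 Nluc-A1 cells were seeded 24 h ahead. Medium was replaced with HBSS containing 10 uM furimazine and equilibrated 15 min in the reader. The fluorescent ligand was then added at several concentrations, and each well was read once per min for 60 min.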
Molecule,saturable specific BRET signal [1],Kd [2]
COc1ccc(-n2nc3c(NC(=O)CCC(=O)NCCOCCOCCNC(=O)CCCCCNC(=O)COc4ccc(/C=C/C5=[N+]6C(=Cc7ccc(-c8cccs8)n7[B-]6(F)F)C=C5)cc4)nc4ccccc4n3c2=O)cc1 [AV039],did not detect a saturable specific BRET signal,
CA200645,,0.0204 ± 0.0069 µM
